The list is not random: actives were taken first. Their share in the collection is about 3.8%.
GPR7 antag: GPR7 receptor antagonists, primary screen, cell-based, fluorescence, single concentration. inhibition, % at 4.4 µM. hit rate 1.1% among 290,000. GPR7-expressing cells, fluorescence antagonist assay. Neuropeptides B/W receptor type 1 (Homo sapiens), P48145; in the data active means inhibition above about 16%, passing the limit was not always enough;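 further: cells stimulated with the agonist NPW; 0% = agonist with vehicle and 100% = vehicle without agonist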
OX1R antag-1: antagonists of human orexin 1 receptor (OX1R); inhibition, % at 6.6 µM; OX1R-expressing cells, FRET antagonist read-out; hit rate 1.8% among 330,000; Orexin/Hypocretin receptor type 1 (Homo sapiens), O43613; in the data active means inhibition mostly above about 38%, no sharp cut-off; inactive means mostly below about 40%;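 further: 0% = agonist challenge alone and 100% = reference antagonist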
Target sequence (O43613 whole entry, looked up): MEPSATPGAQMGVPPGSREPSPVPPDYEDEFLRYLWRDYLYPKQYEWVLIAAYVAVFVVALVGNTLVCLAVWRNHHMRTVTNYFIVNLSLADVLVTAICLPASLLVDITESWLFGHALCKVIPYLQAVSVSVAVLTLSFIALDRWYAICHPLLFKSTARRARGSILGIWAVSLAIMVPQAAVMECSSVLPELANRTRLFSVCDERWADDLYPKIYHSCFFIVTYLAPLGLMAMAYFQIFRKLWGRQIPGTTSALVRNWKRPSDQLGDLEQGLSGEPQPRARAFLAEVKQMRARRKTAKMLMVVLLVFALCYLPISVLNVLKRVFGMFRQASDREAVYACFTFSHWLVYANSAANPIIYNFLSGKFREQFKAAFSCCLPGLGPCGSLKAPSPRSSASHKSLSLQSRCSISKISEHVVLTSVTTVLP
MPTP inh: mitochondrial permeability transition pore inhibitors, primary screen, biochemical, isolated mouse mitochondria, absorbance. Ca2+ swelling absorbance, 30 min. inhibition, % at 10 µM. hit rate 1.4% among 360,000;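 active means inhibition of 50% or more, scaled per plate between neutral and stimulator controls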;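 further: 0% = DMSO wells given calcium and 100% = 1 mM EGTA wells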
OX1R antag-2: OX1R (HCRTR1) antagonists, primary screen, fluorescence, CHO/OX1R cells, Fluo-8 calcium, orexin A. Orexin/Hypocretin receptor type 1 (Homo sapiens), O43613. Fluo-8 calcium fluorescence. inhibition, % at 5 µM. hit rate 0.43% among 330,000;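 active means inhibition above its plate's threshold, mean inhibition of all tested compounds on the plate plus 3 SD, cut at about 37% in these data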;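 further: 0% = orexin A challenge wells and 100% = SB-334867-A antagonist wells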
CHO parental Ca: ATP-evoked calcium signal inhibitors, parental CHO, primary screen, counter-screen for OX1R antagonist project, cell-based, fluorescence, Fluo-8 calcium dye; hit rate 0.63% among 330,000; AID 463079, 2010; inhibition, % at 5.6 µM; parental CHO-K1, ATP-induced calcium, Fluo-8 fluorescence;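 active means inhibition above that plate's mean sample inhibition plus 3 SD, cut at about 26% in these data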;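 further: 0% = ATP-challenged DMSO wells and 100% = DMSO wells without ATP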
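Test system: untransfected parental CHO cell line. Compound: one dose, 5.6 µM nominal. Detection: intracellular calcium via Fluo-8 no-wash fluorescent dye. Measure: % inhibition. Benchmarks: ATP-challenged DMSO wells low, unchallenged DMSO wells high.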
MPTP counter: fluorescence retest of MPTP screen hits in isolated mitochondria, single concentration; inhibition, % at 10 µM; hit rate 78% among 5,000; shares compounds with MPTP inh; membrane potential, Rhodamine 123 fluorescence; in the data active means inhibition above about 22%;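 further: 0% = DMSO vehicle and 100% = positive control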
The depositor's hits bear a star.

For CC(C)S(=O)(=O)c1csc(NC(=O)Nc2cc(Cl)ccc2Cl)c1Cl the results were GPR7 antag -14, OX1R antag-1 12, MPTP inh 86*, OX1R antag-2 -15, CHO parental Ca -11 and MPTP counter 76*.
`Cc1cc(C(=O)CSc2nnc(-c3ccc4c(c3)OCO4)o2)c(C)n1-c1ccc(F)cc1` gave GPR7 antag -1, OX1R antag-1 15, MPTP inh 94*, OX1R antag-2 -20, CHO parental Ca 0 and MPTP counter 42*.
Screening O=C(Nc1nc(-c2cc(Cl)sc2Cl)cs1)c1cccs1 returned GPR7 antag -9, OX1R antag-1 53, MPTP inh 0, OX1R antag-2 -16 and CHO parental Ca -28.
Screening CCC(CC)C(=O)N(C)c1c(C)nc2c(OCc3cc(Cl)cc(Cl)c3)cccn12 returned MPTP inh 0.
Screening COc1cccc(NC(=S)NC(Cc2ccccc2)c2ccccc2)c1 (configuration not stated) returned MPTP inh 57* and MPTP counter 90*.
For O=S(=O)(c1ccc(NC(=S)Nc2ccc(OC(F)F)cc2)cc1)N1CCOCC1 the results were GPR7 antag -1, OX1R antag-1 6, MPTP inh 98*, OX1R antag-2 -12, CHO parental Ca -2 and MPTP counter 90*.
Cc1cccc(NC(=O)Nc2ccc([N+](=O)[O-])cc2)n1 was read as GPR7 antag -2, OX1R antag-1 1, MPTP inh 69*, OX1R antag-2 -2, CHO parental Ca -1 and MPTP counter 54*.
For O=C1CSc2ccc(C(=O)Nc3cccc(S(=O)(=O)Nc4ccc(Br)cc4)c3)cc2N1 the results were GPR7 antag 18, OX1R antag-1 15, MPTP inh 89*, OX1R antag-2 -3, CHO parental Ca 34* and MPTP counter 71*.
`COc1ccc(NC(=O)CCS(=O)(=O)c2cccc3nonc23)cc1` gave GPR7 antag -1, OX1R antag-1 25, MPTP inh -3, OX1R antag-2 0 and CHO parental Ca 5.
For CC1(C)CC(NC(=O)c2cc(S(=O)(=O)N3CCCCC3)ccc2Cl)CC(C)(C)N1 the results were GPR7 antag -12, OX1R antag-1 24, MPTP inh -1, OX1R antag-2 -17 and CHO parental Ca -10.
For Oc1ccccc1/C=N/NC(=S)NC1CC2C=CC1C2 (configuration not stated) the results were GPR7 antag -19, OX1R antag-1 26, MPTP inh 57*, OX1R antag-2 -24, CHO parental Ca 3 and MPTP counter 70*.
For Cc1ccc(S(=O)(=O)c2nnn3c2nc(Nc2cccc(C)c2)c2ccccc23)cc1 the results were GPR7 antag -7, OX1R antag-1 10, MPTP inh 65*, OX1R antag-2 -4, CHO parental Ca -3 and MPTP counter 25*.
Screening CCCNC(=O)N1C[C@H](O)COC[C@H]2O[C@@H](CC(=O)N[C@@H]3CCN(Cc4ccccc4)C3)CC[C@@H]21 returned MPTP inh 1.
For CCOc1cc2c(cc1OCC)CN(CC(=O)Nc1ccccc1C(=O)NC1CC1)CC2 the results were OX1R antag-1 9, MPTP inh 0, OX1R antag-2 -46 and CHO parental Ca -33.
`CCOC(=O)Cc1nc(-c2ccc(Cl)cc2)n[nH]1` gave GPR7 antag -14, OX1R antag-1 18, MPTP inh -2, OX1R antag-2 0 and CHO parental Ca 4.
Screening Cc1ccc(NC(=O)C2CCCN2C(=O)Oc2ccccc2)c(C)c1 (configuration not stated) returned GPR7 antag -3, OX1R antag-1 0, MPTP inh 3, OX1R antag-2 -16 and CHO parental Ca -16.
Cc1nn(CC(=O)N2CCN(c3ccccc3)CC2)c(=O)c2cccn12 was read as GPR7 antag -9, OX1R antag-1 11, MPTP inh -1, OX1R antag-2 3 and CHO parental Ca -8.
Screening Cc1cccc(NS(=O)(=O)c2ccc(C3CCCCC3)cc2)c1 returned GPR7 antag -10, OX1R antag-1 0, MPTP inh 90*, OX1R antag-2 51*, CHO parental Ca 48* and MPTP counter 93*.
CCCCCCc1cc2cc(-c3nnc(-c4ccccc4OC)o3)c(=O)oc2cc1O was read as GPR7 antag -6, OX1R antag-1 4, MPTP inh 84*, OX1R antag-2 20, CHO parental Ca 22 and MPTP counter 5.
Screening Cc1cc(C)n(CCc2nc(-c3cccs3)cs2)n1 returned GPR7 antag 9, OX1R antag-1 42, MPTP inh 1, OX1R antag-2 -6 and CHO parental Ca -20.
Screening CCNc1ccc(S(=O)(=O)N(C)C)cc1NCC(=O)Nc1ccc(F)c(Cl)c1 returned GPR7 antag 4, OX1R antag-1 29, MPTP inh 59*, OX1R antag-2 -4, CHO parental Ca 25 and MPTP counter 70*.
For Cc1ccc(C)c(N2N=C(C(=O)Nc3cccnc3)CCC2=O)c1 the results were OX1R antag-1 6, MPTP inh -1, OX1R antag-2 8 and CHO parental Ca -5.
For CC(NC(=O)c1cc(F)c(F)c(F)c1F)c1ccc(-n2ccnc2)cc1 (configuration not stated) the results were GPR7 antag -18, OX1R antag-1 13, MPTP inh 0, OX1R antag-2 -17 and CHO parental Ca -11.
Screening C=CCN=c1scc(-c2ccc3c(c2)NC(=O)CO3)n1/N=C(\C)c1ccccn1 returned GPR7 antag 8, MPTP inh 95* and MPTP counter 62*.
`Cc1ccc(S(=O)(=O)Nc2ccccc2CNc2ccc(Br)cn2)cc1` gave GPR7 antag -9, OX1R antag-1 42, MPTP inh 68*, OX1R antag-2 -7, CHO parental Ca 2 and MPTP counter 70*.
Screening CC(C)Cc1csc(NC(=O)c2ccc(Cl)cc2)c1C(=O)O returned GPR7 antag -2, OX1R antag-1 29, MPTP inh 90*, OX1R antag-2 -6, CHO parental Ca -5 and MPTP counter 88*.
Screening Cc1ccc(S(=O)(=O)N(C)c2ccc(OCC(=O)N3CCCCC3)cc2)cc1 returned GPR7 antag -10, OX1R antag-1 30, MPTP inh 1, OX1R antag-2 -20 and CHO parental Ca -17.
`CC1(C(=O)Nc2ccc(Cl)c(Cl)c2)CCN1Cc1cc2ccccc2o1` (configuration not stated) gave MPTP inh -1.

Bioassay records from PubChem.
